# What was measured:
# [1] = target: Tyrosine-protein kinase JAK3 (Homo sapiens) (UniProt P52333); assay: Inhibition of wild-type human partial length JAK3 JH1 catalytic domain (I781 to S1124 residues) expressed in HEK293 cells assessed as residual activity at 1000 nM after 30 mins by Kinomescan method relative to control; type: cell-based
# [2] = target: Serine/threonine-protein kinase Nek9 (Homo sapiens) (UniProt Q8TD19); assay: Inhibition of wild-type human partial length NEK9 (P32 to R328 residues) expressed in Escherichia coli BL21 assessed as residual activity at 1000 nM after 30 mins by Kinomescan method relative to control
# [3] = target: Protein-tyrosine kinase 2-beta (Homo sapiens) (UniProt Q14289); assay: Inhibition of wild-type human full length PYK2 (M1 to E967 residues) expressed in Escherichia coli BL21 assessed as residual activity at 1000 nM after 30 mins by Kinomescan method relative to control
# Outline: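 Single-concentration screen at 1 µM against a 456-kinase panel (KINOMEscan). Read-out is Percent Control for each kinase. Across the 403 non-mutant kinases, an S(35) selectivity score was derived as the fraction of kinases with Percent Control < 35.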
# [4] = target: RAC-alpha serine/threonine-protein kinase (Homo sapiens) (UniProt P31749); assay: Inhibition of wild-type human partial length AKT1 expressed in Escherichia coli BL21 assessed as residual activity at 1000 nM after 30 mins by Kinomescan method relative to control
# RAC-alpha serine/threonine-protein kinase (Homo sapiens), sequence (P31749 whole entry, the tested form may be a part): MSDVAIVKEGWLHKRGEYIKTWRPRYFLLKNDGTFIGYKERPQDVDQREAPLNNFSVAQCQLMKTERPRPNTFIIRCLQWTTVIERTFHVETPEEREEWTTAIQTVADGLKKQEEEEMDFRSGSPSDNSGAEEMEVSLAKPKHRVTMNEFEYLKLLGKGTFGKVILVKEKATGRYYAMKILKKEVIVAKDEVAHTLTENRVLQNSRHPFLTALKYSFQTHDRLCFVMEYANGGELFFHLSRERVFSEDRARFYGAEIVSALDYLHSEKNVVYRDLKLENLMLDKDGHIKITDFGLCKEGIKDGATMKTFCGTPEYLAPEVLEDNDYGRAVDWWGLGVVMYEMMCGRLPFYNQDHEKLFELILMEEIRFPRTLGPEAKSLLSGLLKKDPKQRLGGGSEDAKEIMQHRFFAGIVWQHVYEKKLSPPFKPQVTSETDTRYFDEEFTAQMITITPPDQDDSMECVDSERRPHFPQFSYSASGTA
# [5] = target: Ephrin type-A receptor 1 (Homo sapiens) (UniProt P21709); assay: Inhibition of wild-type human partial length EPHA1 (V588 to I913 residues) expressed in Escherichia coli BL21 assessed as residual activity at 1000 nM after 30 mins by Kinomescan method relative to control
# [6] = target: Transient receptor potential cation channel subfamily M member 6 (Homo sapiens) (UniProt Q9BX84); assay: Inhibition of wild-type human partial length TRPM6 (Q1723 to I1998 residues) expressed in HEK293 cells assessed as residual activity at 1000 nM after 30 mins by Kinomescan method relative to control; type: cell-based
# [7] = target: Phosphatidylinositol 4-phosphate 3-kinase C2 domain-containing subunit beta (Homo sapiens) (UniProt O00750); assay: Inhibition of wild-type human partial length PIK3C2B (M1 to L1634 residues) expressed in HEK293 cells assessed as residual activity at 1000 nM after 30 mins by Kinomescan method relative to control; type: cell-based
# Phosphatidylinositol 4-phosphate 3-kinase C2 domain-containing subunit beta (Homo sapiens), sequence (O00750 whole entry, the tested form may be a part): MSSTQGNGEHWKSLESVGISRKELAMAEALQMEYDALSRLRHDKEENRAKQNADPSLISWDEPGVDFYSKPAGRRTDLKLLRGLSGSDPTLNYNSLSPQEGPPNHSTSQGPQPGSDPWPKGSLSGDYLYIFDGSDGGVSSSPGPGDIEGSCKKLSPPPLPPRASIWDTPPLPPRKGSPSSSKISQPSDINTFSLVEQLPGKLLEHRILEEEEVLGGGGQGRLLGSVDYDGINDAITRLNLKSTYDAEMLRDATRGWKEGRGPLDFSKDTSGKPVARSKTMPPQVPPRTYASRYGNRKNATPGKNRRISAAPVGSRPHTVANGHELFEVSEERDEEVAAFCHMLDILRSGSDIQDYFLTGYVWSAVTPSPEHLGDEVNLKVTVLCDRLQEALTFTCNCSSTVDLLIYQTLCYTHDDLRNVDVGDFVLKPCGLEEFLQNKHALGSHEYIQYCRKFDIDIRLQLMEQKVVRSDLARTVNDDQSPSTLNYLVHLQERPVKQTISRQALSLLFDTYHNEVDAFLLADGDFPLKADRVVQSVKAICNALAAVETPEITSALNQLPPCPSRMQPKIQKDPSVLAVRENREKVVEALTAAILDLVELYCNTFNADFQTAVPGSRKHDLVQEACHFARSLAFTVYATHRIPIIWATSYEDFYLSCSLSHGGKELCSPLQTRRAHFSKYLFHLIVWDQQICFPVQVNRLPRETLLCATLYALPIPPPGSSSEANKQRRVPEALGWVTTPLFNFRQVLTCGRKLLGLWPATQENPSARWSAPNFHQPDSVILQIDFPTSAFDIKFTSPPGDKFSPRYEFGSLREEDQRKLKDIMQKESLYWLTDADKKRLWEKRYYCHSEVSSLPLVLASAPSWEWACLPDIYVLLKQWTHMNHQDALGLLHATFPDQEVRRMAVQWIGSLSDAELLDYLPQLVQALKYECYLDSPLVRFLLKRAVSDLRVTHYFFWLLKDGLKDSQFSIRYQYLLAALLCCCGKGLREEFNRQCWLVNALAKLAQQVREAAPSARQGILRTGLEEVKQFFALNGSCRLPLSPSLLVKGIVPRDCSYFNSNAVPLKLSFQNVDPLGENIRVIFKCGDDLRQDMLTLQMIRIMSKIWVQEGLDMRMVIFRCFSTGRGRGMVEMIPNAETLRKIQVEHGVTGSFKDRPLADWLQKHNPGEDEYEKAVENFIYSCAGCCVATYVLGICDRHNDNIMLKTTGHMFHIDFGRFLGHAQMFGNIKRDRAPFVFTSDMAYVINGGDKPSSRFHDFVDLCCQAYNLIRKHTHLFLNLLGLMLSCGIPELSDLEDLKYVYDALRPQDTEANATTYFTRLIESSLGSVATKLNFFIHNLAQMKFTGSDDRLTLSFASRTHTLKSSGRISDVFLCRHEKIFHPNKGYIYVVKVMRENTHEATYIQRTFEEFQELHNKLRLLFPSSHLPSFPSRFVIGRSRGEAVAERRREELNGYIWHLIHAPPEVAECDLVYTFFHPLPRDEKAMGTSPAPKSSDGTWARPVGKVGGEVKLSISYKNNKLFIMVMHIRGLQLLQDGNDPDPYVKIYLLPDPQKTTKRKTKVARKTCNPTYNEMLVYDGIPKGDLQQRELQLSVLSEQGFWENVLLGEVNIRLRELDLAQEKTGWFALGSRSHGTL
# [8] = target: Inhibitor of nuclear factor kappa-B kinase subunit alpha (Homo sapiens) (UniProt O15111); assay: Inhibition of wild-type human full length IKK-alpha (M1 to E745 residues) expressed in HEK293 cells assessed as residual activity at 1000 nM after 30 mins by Kinomescan method relative to control; type: cell-based
# Inhibitor of nuclear factor kappa-B kinase subunit alpha (Homo sapiens), sequence (O15111 whole entry, the tested form may be a part): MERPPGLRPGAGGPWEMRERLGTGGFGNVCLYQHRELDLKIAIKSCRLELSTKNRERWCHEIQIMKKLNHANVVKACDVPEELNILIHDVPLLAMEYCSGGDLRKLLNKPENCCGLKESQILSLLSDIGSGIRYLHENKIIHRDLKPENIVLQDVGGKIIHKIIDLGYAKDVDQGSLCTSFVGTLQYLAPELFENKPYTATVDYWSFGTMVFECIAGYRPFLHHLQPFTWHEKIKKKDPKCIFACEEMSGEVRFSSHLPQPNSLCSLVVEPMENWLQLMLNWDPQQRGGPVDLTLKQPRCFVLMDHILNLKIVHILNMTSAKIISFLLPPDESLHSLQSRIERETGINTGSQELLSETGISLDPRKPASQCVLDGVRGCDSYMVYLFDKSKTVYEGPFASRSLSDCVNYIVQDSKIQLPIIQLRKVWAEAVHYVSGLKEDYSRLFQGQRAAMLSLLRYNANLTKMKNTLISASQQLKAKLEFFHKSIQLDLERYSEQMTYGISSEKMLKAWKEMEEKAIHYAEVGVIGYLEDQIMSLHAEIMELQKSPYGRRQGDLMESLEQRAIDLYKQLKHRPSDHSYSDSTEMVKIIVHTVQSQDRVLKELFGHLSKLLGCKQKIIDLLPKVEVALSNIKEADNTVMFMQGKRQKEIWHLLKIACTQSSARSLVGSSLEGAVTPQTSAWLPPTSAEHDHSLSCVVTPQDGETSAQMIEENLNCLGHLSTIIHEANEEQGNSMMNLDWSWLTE
# Outline: (§1)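 Single-concentration screen at 1 µM across a 456-kinase KINOMEscan panel. The read-out is Percent Control for each kinase.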
# [9] = system: Phosphatidylinositol 4,5-bisphosphate 3-kinase catalytic subunit alpha isoform (Homo sapiens), P42336 [Q546K]; assay: Inhibition of human partial length PIK3CA Q546K mutant (R108 to N1068 residues) expressed in HEK293 cells assessed as residual activity at 1000 nM after 30 mins by Kinomescan method relative to control; type: cell-based
# Outline: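 Single-point screen at a fixed 1 µM, run within a 456-kinase DiscoveRx KINOMEscan panel. Each kinase's read-out is Percent Control, i.e. signal relative to a control without compound. Hits were scored by a Percent Control < 35 cut-off, and an S(35) selectivity score was calculated across the non-mutant kinases.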
# [10] = target: Tyrosine-protein kinase ABL1 (Homo sapiens) (UniProt P00519); assay: Inhibition of wild-type human phosphorylated ABL1 (S229 to K512 residues) expressed in HEK293 cells assessed as residual activity at 1000 nM after 30 mins by Kinomescan method relative to control; type: cell-based
# [11] = target: Serine/threonine-protein kinase TAO3 (Homo sapiens) (UniProt Q9H2K8); assay: Inhibition of wild-type human partial length TAOK3 (M1 to T316 residues) expressed in HEK293 cells assessed as residual activity at 1000 nM after 30 mins by Kinomescan method relative to control; type: cell-based
# [12] = target: Mitogen-activated protein kinase kinase kinase 10 (Homo sapiens) (UniProt Q02779); assay: Inhibition of wild-type human partial length MLK2 (V52 to W380 residues) expressed in Escherichia coli BL21 assessed as residual activity at 1000 nM after 30 mins by Kinomescan method relative to control
# [13] = target: MAP kinase-activated protein kinase 5 (Homo sapiens) (UniProt Q8IW41); assay: Inhibition of wild-type human partial length MAPKAPK5 (M1 to D322 residues) expressed in HEK293 cells assessed as residual activity at 1000 nM after 30 mins by Kinomescan method relative to control; type: cell-based
# MAP kinase-activated protein kinase 5 (Homo sapiens), sequence (Q8IW41 whole entry, the tested form may be a part): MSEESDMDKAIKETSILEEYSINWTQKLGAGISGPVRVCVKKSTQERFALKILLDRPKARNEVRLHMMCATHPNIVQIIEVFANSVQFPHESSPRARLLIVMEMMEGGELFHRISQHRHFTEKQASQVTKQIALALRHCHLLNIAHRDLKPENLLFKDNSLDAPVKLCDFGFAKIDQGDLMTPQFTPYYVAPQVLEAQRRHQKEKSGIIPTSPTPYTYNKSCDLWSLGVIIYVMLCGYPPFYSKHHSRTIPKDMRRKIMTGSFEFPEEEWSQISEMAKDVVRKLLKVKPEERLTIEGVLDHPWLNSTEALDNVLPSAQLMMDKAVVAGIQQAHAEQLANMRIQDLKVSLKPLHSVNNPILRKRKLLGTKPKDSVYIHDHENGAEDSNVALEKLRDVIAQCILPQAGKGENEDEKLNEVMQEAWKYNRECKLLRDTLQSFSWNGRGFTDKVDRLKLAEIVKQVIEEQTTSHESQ
# [14] = target: Mitogen-activated protein kinase kinase kinase 13 (Homo sapiens) (UniProt O43283); assay: Inhibition of wild-type human full length LZK (M1 to W966 residues) expressed in HEK293 cells assessed as residual activity at 1000 nM after 30 mins by Kinomescan method relative to control; type: cell-based; outline: as §1
# [15] = target: MAP/microtubule affinity-regulating kinase 3 (Homo sapiens) (UniProt P27448); assay: Inhibition of wild-type human full length MARK3 (M1 to L729 residues) expressed in Escherichia coli BL21 assessed as residual activity at 1000 nM after 30 mins by Kinomescan method relative to control; outline: as §1
# [16] = target: Calcium/calmodulin-dependent protein kinase type II subunit alpha (Homo sapiens) (UniProt Q9UQM7); assay: Inhibition of wild-type human partial length CAMK2A (M1 to K328 residues) expressed in Escherichia coli BL21 assessed as residual activity at 1000 nM after 30 mins by Kinomescan method relative to control
# Calcium/calmodulin-dependent protein kinase type II subunit alpha (Homo sapiens), sequence (Q9UQM7 whole entry, the tested form may be a part, canonical isoform): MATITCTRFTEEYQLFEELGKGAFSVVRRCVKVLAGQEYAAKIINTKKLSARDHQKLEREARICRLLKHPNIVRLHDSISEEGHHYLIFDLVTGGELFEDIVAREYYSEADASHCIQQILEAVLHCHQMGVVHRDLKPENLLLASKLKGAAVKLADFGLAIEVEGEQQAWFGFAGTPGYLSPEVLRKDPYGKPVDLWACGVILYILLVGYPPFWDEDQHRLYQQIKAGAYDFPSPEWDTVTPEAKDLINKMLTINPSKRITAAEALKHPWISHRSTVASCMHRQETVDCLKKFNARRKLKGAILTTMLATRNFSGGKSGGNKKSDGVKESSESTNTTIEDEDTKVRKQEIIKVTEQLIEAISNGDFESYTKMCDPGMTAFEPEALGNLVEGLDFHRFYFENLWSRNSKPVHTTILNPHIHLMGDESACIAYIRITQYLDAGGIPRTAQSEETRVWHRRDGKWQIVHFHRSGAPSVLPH
# [17] = system: Phosphatidylinositol 4,5-bisphosphate 3-kinase catalytic subunit alpha isoform (Homo sapiens), P42336 [H1047Y]; assay: Inhibition of human partial length PIK3CA H1047Y mutant (R108 to N1068 residues) expressed in HEK293 cells assessed as residual activity at 1000 nM after 30 mins by Kinomescan method relative to control; type: cell-based
# Outline: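 KINOMEscan binding panel of 456 kinases, with the test compound at a single concentration of 1 µM. Read-out is Percent Control.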
# [18] = target: Dual specificity tyrosine-phosphorylation-regulated kinase 1A (Homo sapiens) (UniProt Q13627); assay: Inhibition of wild-type human partial length DYRK1A (H129 to S509 residues) expressed in HEK293 cells assessed as residual activity at 1000 nM after 30 mins by Kinomescan method relative to control; type: cell-based
# [19] = target: Protein-tyrosine kinase 6 (Homo sapiens) (UniProt Q13882); assay: Inhibition of wild-type human partial length BRK (L166 to T451 residues) expressed in Escherichia coli BL21 assessed as residual activity at 1000 nM after 30 mins by Kinomescan method relative to control
# [20] = target: Cyclin-dependent kinase 11A (Homo sapiens) (UniProt Q9UQ88); assay: Inhibition of wild-type human partial length CDC2L2 (D391 to K730 residues) expressed in Escherichia coli BL21 assessed as residual activity at 1000 nM after 30 mins by Kinomescan method relative to control
# Tyrosine-protein kinase JAK3 (Homo sapiens), sequence (P52333 whole entry, the tested form may be a part): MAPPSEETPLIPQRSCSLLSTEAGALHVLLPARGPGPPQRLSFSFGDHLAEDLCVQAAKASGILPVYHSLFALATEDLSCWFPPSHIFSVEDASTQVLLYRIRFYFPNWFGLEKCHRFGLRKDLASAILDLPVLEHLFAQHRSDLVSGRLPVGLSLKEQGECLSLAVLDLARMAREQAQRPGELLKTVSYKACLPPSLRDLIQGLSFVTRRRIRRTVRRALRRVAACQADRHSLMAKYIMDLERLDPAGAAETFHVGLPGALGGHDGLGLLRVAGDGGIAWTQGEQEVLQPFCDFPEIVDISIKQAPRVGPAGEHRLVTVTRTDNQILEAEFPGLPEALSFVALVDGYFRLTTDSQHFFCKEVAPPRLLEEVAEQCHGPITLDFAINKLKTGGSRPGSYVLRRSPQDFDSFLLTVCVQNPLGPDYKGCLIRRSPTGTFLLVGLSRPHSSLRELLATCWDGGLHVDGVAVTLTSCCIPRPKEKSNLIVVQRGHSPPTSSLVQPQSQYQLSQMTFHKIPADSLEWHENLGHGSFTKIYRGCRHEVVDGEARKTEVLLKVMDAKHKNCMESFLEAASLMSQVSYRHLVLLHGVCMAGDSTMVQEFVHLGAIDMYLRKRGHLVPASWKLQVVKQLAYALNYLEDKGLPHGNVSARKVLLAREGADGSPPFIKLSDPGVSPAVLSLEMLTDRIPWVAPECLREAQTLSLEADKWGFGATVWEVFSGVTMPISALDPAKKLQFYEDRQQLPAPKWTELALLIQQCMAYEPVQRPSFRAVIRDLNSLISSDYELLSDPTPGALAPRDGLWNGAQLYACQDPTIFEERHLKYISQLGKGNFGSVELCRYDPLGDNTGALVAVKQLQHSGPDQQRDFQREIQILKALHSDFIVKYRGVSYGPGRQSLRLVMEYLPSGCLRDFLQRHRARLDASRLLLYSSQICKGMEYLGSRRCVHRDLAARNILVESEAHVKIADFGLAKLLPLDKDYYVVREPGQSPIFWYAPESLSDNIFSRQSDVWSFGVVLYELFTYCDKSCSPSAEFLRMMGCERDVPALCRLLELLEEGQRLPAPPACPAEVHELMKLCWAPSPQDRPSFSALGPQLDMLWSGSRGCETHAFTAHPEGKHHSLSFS
structure (smiles),measurement,setting,value
COc1cc(OC)c(Cl)c(N2Cc3cnc(Nc4ccc(F)cc4)nc3N(C3CCN(C(=O)/C=C/CN(C)C)CC3)C2=O)c1Cl,Activity,[1],98%
same,Activity,[2],100%
same,Activity,[3],91%
same,Activity,[4],88%
same,Activity,[5],82%
same,Activity,[6],100%
same,Activity,[7],89%
same,Activity,[8],95%
same,Activity,[9],98%
same,Activity,[10],37%
same,Activity,[11],36%
same,Activity,[12],94%
same,Activity,[13],100%
same,Activity,[14],100%
same,Activity,[15],99%
same,Activity,[16],100%
same,Activity,[17],100%
same,Activity,[18],98%
same,Activity,[19],100%
same,Activity,[20],88%

# Reference: ChEMBL document CHEMBL4043093, “2-Oxo-3, 4-dihydropyrimido[4, 5-d]pyrimidinyl derivatives as new irreversible pan fibroblast growth factor receptor (FGFR) inhibitors” (Eur J Med Chem, 2017)
